Here are results for two compounds from paper PMC12570389 (RSC Advances, 2025).

“Also recorded” adds a separate entry of the source.

One series concerns CCR2. Particulars: Table S5C training set of 3D-QSAR; ref BindingDB; cited from earlier work.
The next series deals with COL1A1. The experiment in a line: RT-qPCR of COL1A1 mRNA in TGF-β-stimulated MRC-5 cells. It is filed as cell-based, human. Particulars: 17 (50 μM), 67 (100 μM), nintedanib (10 μM), 48 hours, vs TGF-β model. For orientation: Quantitative PCR measures a nucleic acid by following its amplification.
The test system of series [1] is Human diploid fibroblasts (MRC-5). The experiment in a line: CCK8 viability assay in TGF-β-induced pulmonary fibrosis cell model. The series is classed as cell-based. Summed up: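 MRC-5 fibroblasts were seeded at 2000 cells/well and given TGF-β (10 ng mL−1) for 48 h to build the fibrosis model. Test compound was dissolved in DMSO, diluted in DMEM and applied at 0, 1, 1.25, 2.5, 5, 10, 25, 50 and 100 μmol for 48 h, with a reference antifibrotic as positive control. CCK8 (10% volume) was added, plates incubated 3 h in the dark, and A450 read.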

In a further series the test system is MRC-5 cells. The experiment in a line: Hydroxyproline content in TGF-β-stimulated MRC-5 cells. It is filed as cell-based, human. Particulars: 17 (50 μM), 67 (100 μM), nintedanib (10 μM), 48 hours, vs TGF-β model. The method in brief:
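TGF-β (10 ng mL−1, 48 h) stimulated MRC-5 fibrosis model cells were then exposed to test compound at a single concentration (50 or 100 μM), or to a reference antifibrotic at 10 μM, for 48 h. Hydroxyproline content was compared with the TGF-β-stimulated model.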

A word on the IC50: it is the concentration that inhibits the measured activity by half. Turning to `Cc1ccc(-c2ccc3c(c2)C=C(C(=O)Nc2ccc(C[N+](C)(C)C4CCOCC4)cc2)CCC3)cc1` [BDBM50088301], the IC50 with CCR2 was 0.03 nM.

For `COC(=O)c1ccc2c(c1)NC(=O)/C2=C(\Nc1ccc(N(C)C(=O)CN2CCN(C)CC2)cc1)c1ccccc1` [nintedanib], the “expression of COL1A1” value in the series with COL1A1 was “significantly decreased”. In series [1] (TGF-β (10 ng mL^−1) induced MRC-5, 48-hour drug treatment, 0-100 μmol), the “proliferation / 48-hour cell inhibition rate (CCK8)” value is recorded as “effectively suppressed the proliferation; also recorded: concentration-dependent increase in their inhibitory effects”. Also, the “cytotoxic effect on the pulmonary fibrosis cell model, comparison” value in series [1] (TGF-β induced MRC-5, 48 h, CCK8) is “even stronger cytotoxic effect than compound 17”. In the series with MRC-5 cells, the hydroxyproline result was “significantly decreased”.
